Source: PubChem BioAssay
A selection: hits, their analogues and other compounds. The true share with any hit is near 3.1%.
Beta apoptosis: beta cell apoptosis inhibition | INS-1E cytokine-induced death, ATP luminescence, 48 h; percent of positive-control rescue, neutral wells zero | protection from apoptosis, % (no concentration beside the values) | 0.8% of 300,000 active | AID 435005;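 active = Every replicate reaches about 75%, or at least half do and their mean reaches it too, limit read from the data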;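 also: 0% = cytokine-treated negative control wells and 100% = positive control rescue; higher means more ATP so stronger rescue from cytokine killing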
HIF act: HIF pathway transcriptional activation. U2OS HRE-luciferase reporter, luminescence; normalized: DMSO 0%, desferrioxamine 100%. activation, % at 7.5 µM (by protocol). 0.32% of 300,000 active;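 active = mean activation of at least 10% of the iron chelator positive control signal, with at least half of replicates also reaching 10%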
Calb FLC: affects C. albicans growth with fluconazole; C. albicans CaCi-2 (fluconazole-resistant clinical isolate) + fluconazole, Alamar Blue growth, 48 h; growth inhibition, % (test concentration not listed); AID 1979; 0.57% of 300,000 active;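 active = growth inhibition above about 58% in most replicates, limit read from the data, passing the limit was not always enough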;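 also: all wells also contain fluconazole at 8 µg/ml as a sub-toxic cotreatment; 0% = median of DMSO wells and 100% = median of geldanamycin control wells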
T cruzi inh: blocks replication of Trypanosoma cruzi. 1.4% of 300,000 active. T. cruzi beta-gal in NIH3T3, luminescence, 90 h. inhibition, % (no concentration beside the values);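 active = mean inhibition across valid replicates above about 55%, limit read from the data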;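 also: signal also drops with host cell toxicity which is not excluded here; 0% = plate median of DMSO wells and 100% = zero luminescence signal; higher percent means less beta-gal luminescence so fewer parasites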
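Assay system: NIH/3T3 host cells with β-galactosidase reporter T. cruzi; input: 5,000 host fibroblasts per well; compound: single 50 nL compound addition per well in DMSO; timing: ≥90 h infection period, 3 h prior cell attachment; measured by: GalScreen β-gal luminescence, detergent lysis, 60 min; evaluation: percent inhibition of parasite-derived β-gal signal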
PolyA inh: blocks polyadenylation in yeast reporter cells; S. cerevisiae SKY197-pL101 polyadenylation reporter, beta-gal luminescence; efflux-impaired pdr1/pdr3 knockout yeast; score 100 = 6 SD above DMSO; activity score, % at 12 µM; 0.02% of 300,000 active;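 active = lowest replicate activity score at least 50, where 100 means six control SD above control mean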;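 also: yeast exposed to compound for 9 h at 30 °C; higher score means more reporter readthrough which indicates perturbed polyadenylation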
CSC inhib: cancer stem cell inhibition; cancer stem cell-like cells viability, luminescence; inhibition, % at 7.5 µM; 1.1% of 300,000 active; in the data active = inhibition above about 75%; tested in HMLE shEcad cells
The depositor's hits bear a star; ? = inconclusive; . = no result given; ! = repeats disagree.

SMILES	Beta apoptosis	HIF act	Calb FLC	T cruzi inh	PolyA inh	CSC inhib
CN(C)c1ccc(C(=O)N2CCNC(=O)C2CC(=O)Nc2ccc(F)cc2)cc1 (stereo unspecified)	0	-1	0	0	0	-6
Cc1cc(C)c2c3c(sc2n1)C1(CCSCC1)C(C#N)=C(N)O3	12	.	-13	64*	0	14
Cc1ccc(NC(=S)NC(=O)c2ccc(F)cc2)cc1S(=O)(=O)Nc1ccccc1Cl	0	2	28	-9	-11	79*
COc1ccc(C(=O)Nc2nc3ccccc3s2)c(OC)c1	45	-3	-3	26	2	68
O=C(NNC(=O)C12CC3CC(CC(C3)C1)C2)c1ccccn1	91*	0	1	4	-12	17
CCCC[n+]1ccn(C2=C([O-])c3ccccc3C(=O)/C2=N\S(=O)(=O)c2ccccc2)c1	46	-25	47	1	14	20
CCO[C@@H]1OC(C(=O)N2CCN(Cc3ccc4c(c3)OCO4)CC2)=C[C@H](C2CCCCC2)[C@H]1CCCO	-4	1	-9	72*	16	7
O=C1N=C(N2CCOCC2)S/C1=C/c1ccc(-c2ccc(F)cc2)o1	4	0	10	32	6	-22
Cc1cc(Br)ccc1OCCN1CCCC1	-3	0	0	73*	9	41
Cc1ccc(OCCCCn2ccnc2)c(Cl)c1	12	1	-30	61*	-2	28
CCOC(=O)c1ccc(Nc2cc(C)nc(-c3ccccc3O)n2)cc1	10	.	11	52	-18	43
CCOC(=O)C(=NC1CCCCC1)NNc1cccc(C(F)(F)F)c1	-6	0	57*	16	-23	43
Oc1c(Cl)cc(Cl)c2cccnc12	.	0	?	43	-3	.
CN1CCN(c2ccc(S(=O)(=O)N3CCOCC3)cc2NC(=O)COc2ccc(F)cc2Cl)CC1	-1	-1	-10	46	14	8
COc1ccc(N/N=C/c2c(C(=O)O)ccc3ccccc23)cc1	116*	50*	2	49	-9	109*
Cc1ccc(O)c(-c2cc(-c3ccc(F)cc3)no2)c1	.	1	-8	-13	-20	15
CC1CC(C)CN(CCCNC(=O)C2CCCN(S(=O)(=O)N3CC(C)CC(C)C3)C2)C1 (stereo unspecified)	-2	0	-12	33	-6	11
Cc1ccc(NC(=O)CN(c2ccc(Cl)cc2)S(=O)(=O)c2cc([N+](=O)[O-])ccc2Cl)c(C)c1	25	-1	5	59*	-11	45
CC(NCC1(N2CCOCC2)CCCCC1)C(=O)Nc1ccc(Cl)cc1Cl (stereo unspecified)	-6	0	-3	35	1	-1
O=C(CN(c1ccccc1)S(=O)(=O)c1ccc(F)cc1)NCc1cccs1	-1	.	.	.	.	.
COc1ccc(NC(=O)c2cccnc2)c(OC)c1	3	0	8	2	28	.
C/C(=N\Nc1nc2ccccc2[nH]1)c1ccc2c(c1)OCO2	16	1	-3	78*	-17	.
O=C(/C=C/c1ccco1)Oc1cc(Br)cc(/C=N/NC(=O)c2ccccc2O)c1	1	97*	90*	7	-22	9
CCC(=O)Nc1ccc(NC(=O)c2cc3ccccc3o2)c(OC)c1	-3	8	10	5	-14	-2
C=CCn1c(NS(=O)(=O)c2ccccc2)c(S(=O)(=O)c2ccc(C)cc2)c2nc3ccccc3nc21	-1	0	11	3	6	9
SMILES	Beta apoptosis	HIF act	Calb FLC	T cruzi inh	PolyA inh	CSC inhib
O=C(N/N=C/c1ccncc1)c1cc2ccccc2cc1O	-1	2	91*	-8	13	-8
Cc1ccc(Cl)cc1N1CCN(CC(=O)Nc2ccc(CN3CCCCC3)cc2)CC1	13	-1	17	55*	-8	-10
O=C1/C(=C\c2cccnc2)SC(=S)N1C1CCS(=O)(=O)C1 (stereo unspecified)	-70	0	91*	-1	.	37
Cc1ccc(N2CC(=O)Nc3c(sc4nc(C)cc(C)c34)C2=O)cc1	-2	26*	-2	9	-8	1
O=C(Cn1ncc2c([nH]c3ccccc32)c1=O)NCC1CCN(Cc2ccccc2F)CC1	.	0	-5	33	-5	0
C/C(Cn1cnc([N+](=O)[O-])n1)=N/NC(=O)COc1c(Cl)cc(Cl)cc1Cl	1	0	1	62*	-1	-20
Cc1ccc(SCCN2CCN(C)CCC2=O)cc1	.	0	-10	-13	7	.
N#C/C(=C\c1ccccc1[N+](=O)[O-])C(=O)NC1CCCCC1	-8	-1	4	-3	-9	-8
COc1ccc(C(=O)/C=C/c2ccsc2)cc1CSCC(=O)O	12	0	-2	-12	-14	5
O=C1/C(=N\S(=O)(=O)c2cccs2)C([n+]2ccc(CCCc3ccccc3)cc2)=C([O-])c2ccccc21	104*	-5	-4	28	-16	93*
CC(NC(=O)c1cc2c(s1)CS(=O)(=O)C2)c1ccccc1 (stereo unspecified)	-6	125*	?	-22	9	2
O=C(NC1CCCN(CCc2ccccc2)C1)c1c[nH]c2ccccc12 (stereo unspecified)	.	-55	31	18	-8	6
CCOc1ccc(NC(=O)NNC(=O)c2ccc3ccccc3c2O)cc1	-3	0	85*	-9	1	-9
CCOc1ccc(S(=O)(=O)Nc2ccccc2C(=O)N2CCOCC2)cc1	-6	0	7	-5	3	5
CCS(=O)(=O)N1CCC(C(=O)Oc2ccc(Cl)cc2)CC1	1	0	13	-5	-2	5
Cc1ccc(S(=O)(=O)Nc2cccc(C(=O)NC3CCN(Cc4ccccc4)CC3)c2)cc1F	.	0	-1	56*	17	2
Cc1ccc(C2=NN(CCC(=O)NCc3ccc4c(c3)OCO4)C(=O)CC2)cc1	-7	0	22	5	16	6
O=C(OC(c1ccc(NS(=O)(=O)c2ccccc2)cc1)(C(F)(F)F)C(F)(F)F)c1ccccc1	7	0	7	7	3	67
COc1ccc(-n2ncc3c2CC(C)(C)CC3NC(=O)c2cn[nH]c2)cc1 (stereo unspecified)	-6	-1	-4	-7	12	-8
CCOC(=O)C1CCN(CCC(=O)Nc2ccc(F)cc2)CC1	-1	0	107*	-10	25	-6
Cc1ccccc1C(=O)NNC(=O)C(=O)N1CCCCC1	-5	.	5	-1	8	-9
